In test [1] the test system is 3T3-L1. As to the kind of experiment: Reversal of high glucose-induced insulin resistance in mouse 3T3L1 cells. Type of test: functional, cell-based. The procedure, abridged:
(§1)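 Mouse 3T3-L1 preadipocytes were grown in high-glucose DMEM with 10% FBS and phenol red. At 90% confluence they were differentiated for 4 days with FBS, insulin, dexamethasone and IBMX. Cells were replated and kept 2 days in FBS medium. Insulin resistance was induced over 4 days with low insulin and high dexamethasone. Cells were then treated with sample in phenol red-free high-glucose DMEM, at three concentrations. Controls were normal differentiated cells (blank) and untreated insulin-resistant cells (negative); rosiglitazone was the positive control.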

For test [2], the system named is 3T3-L1. As to the kind of experiment: Reversal of high glucose-induced insulin resistance in mouse 3T3L1 cells assessed as relative sensitization rate at 1 umol/ml relative to rosiglitazone. Type of test: functional. A digest of the protocol: as §1
The test system of test [3] is L6. As to the kind of experiment: Increase in glucose transport in rat L6 cells assessed as sensitization rate at 1 umol/ml. It is filed as functional. The procedure, abridged:
(§2)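 Rat L6 myoblasts were grown 24 h in high-glucose DMEM with 10% FBS and phenol red. They were differentiated to myotubes in high-glucose DMEM with 2% FBS for 6–8 days, with medium changed every 48 h. Cells were then starved serum-free overnight, and 4–6 h without serum or glucose. Samples were added in serum-free DMEM with 20 mmol glucose for 16–24 h. Supernatant glucose was read by kit at OD 490 nm. Sensitization rate = (negative OD − sample OD)/(negative OD − blank OD) × 100%, tested at two concentrations.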

The test system of test [4] is 3T3-L1. As to the kind of experiment: Reversal of high glucose-induced insulin resistance in mouse 3T3L1 cells assessed as relative sensitization rate at 0.10 umol/ml relative to rosiglitazone. Type of test: functional. A digest of the protocol: as §1
Test [5] relates to L6. As to the kind of experiment: Increase in glucose transport in rat L6 cells assessed as sensitization rate at 10 umol/ml. Type of test: functional. The procedure, abridged:
as §2

Test [6] has as its system 3T3-L1. As to the kind of experiment: Reversal of high glucose-induced insulin resistance in mouse 3T3L1 cells assessed as relative sensitization rate at 10 umol/ml relative to rosiglitazone. It is filed as functional. The procedure, abridged:
as §1

Test [7] has as its system 3T3-L1. As to the kind of experiment: Reversal of high glucose-induced insulin resistance in mouse 3T3L1 cells assessed as insulin sensitization relative to rosiglitazone. It is filed as functional. A digest of the protocol: as §1
Test [8] concerns 3T3-L1. As to the kind of experiment: Reversal of high glucose-induced insulin resistance in mouse 3T3L1 cells at 1 umol/ml. Type of test: functional, cell-based. A digest of the protocol:
as §1

Active and inactive are the calls of the source. The rule behind the calls is not given here.

Regarding `COc1cc(CN(C(C)C)C(C)C)c2cc3[n+](cc2c1O)CCc1cc2c(cc1-3)OCO2.[Cl-]`, the Activity entry was “Dose-dependent effect” in test [1]; 28.02% in test [2]; 17.97% in test [3]; -64.34% in test [4]; 46.08% in test [5]; 112.25% in test [6].
`COc1ccc2cc3[n+](cc2c1OC)CCc1cc2c(cc1-3)OCO2.[Cl-]` [BERBERINE CHLORIDE]: the Activity in test [2] was 13.27%; in test [3] it was 21.3%; in test [4] it was -2.93%; in test [5] it was 43.28%; in test [6], 74.23%.
Taken in the same sequence, the figures for `COc1cc(CN(c2ccccc2)c2ccccc2)c2cc3[n+](cc2c1O)CCc1cc2c(cc1-3)OCO2.[Cl-]` were 62.08%, 12.43%, 33.38%, 53.05% and 96.66%.
As for `COc1cc(CN(C)C)c2cc3[n+](cc2c1O)CCc1cc2c(cc1-3)OCO2.[Cl-]`, the Activity in test [2] is listed as -17.72%; in test [3], 51.3%; in test [4] it was -16.79%; in test [5], 78.5%; in test [6] it was 51.59%.
For the compound `COc1cc(CN2CCN(C(=O)OC(C)(C)C)CC2)c2cc3[n+](cc2c1O)CCc1cc2c(cc1-3)OCO2.[Cl-]`, the Activity entry in test [1] is “Dose-dependent effect”; in test [2] it was 3.14%; in test [3] it was 23.32%; in test [4], -43.33%; in test [5] it was 52.51%; in test [6] it was 107.3%.
For the compound `COc1cc(CN2CCOCC2)c2cc3[n+](cc2c1O)CCc1cc2c(cc1-3)OCO2.[Cl-]`, the Activity entry in test [1] is “Dose-dependent effect”; in test [2] it was 68.72%; in test [3] it was 26.16%; in test [4], 28.22%; in test [5] it was 57.22%; in test [6], 115.14%.
On to `CCN(CC)Cc1cc(OC)c(O)c2c[n+]3c(cc12)-c1cc2c(cc1CC3)OCO2.[Cl-]`, for which the Activity in test [2] is 23.48%; in test [3], 5.81%; in test [4], 2.03%; in test [5], 48.83%; in test [6] it was 75.63%.
Regarding `COc1cc(CN(Cc2ccccc2)Cc2ccccc2)c2cc3[n+](cc2c1O)CCc1cc2c(cc1-3)OCO2.[Cl-]`, the Activity in test [2] is listed as -9.51%; in test [3] it was 28.39%; in test [4], -17.34%; in test [5], 70.02%; in test [6], 65.58%.
Turning to `COc1cc(CN2CCCC2)c2cc3[n+](cc2c1O)CCc1cc2c(cc1-3)OCO2.[Cl-]`, the Activity was -12.1% in test [2]; 7.95% in test [3]; -22.09% in test [4]; 40.73% in test [5]; 73.15% in test [6].
Take `COc1cc(CN2CCCCC2)c2cc3[n+](cc2c1O)CCc1cc2c(cc1-3)OCO2.[Cl-]`: the Activity entry was “Dose-dependent effect” in test [1]; 41.02% in test [2]; 15.78% in test [3]; 8.33% in test [4]; 43.53% in test [5]; 102.93% in test [6].
Consider `COc1cc(CN2CCN(C)CC2)c2cc3[n+](cc2c1O)CCc1cc2c(cc1-3)OCO2.[Cl-]`, for which the “fold change (FC)” value in test [7] was 1.26. The Activity result is “Dose-dependent effect” in test [1]; 90.23% in test [2]; 41.9% in test [3]; -1.09% in test [4]; 48.55% in test [5]; 126.29% in test [6]. In addition, the result in test [8] was Active.

The values above are taken from ChEMBL document CHEMBL3232971, “Synthesis and in vitro evaluation of 12-(substituted aminomethyl) berberrubine derivatives as anti-diabetics” (2014).
